# Source: PubChem BioAssay (several laboratories)
# HCV NS3 hel inh: blocks Hepatitis C virus NS3 helicase unwinding; inhibition, % at 10.9 µM; AID 1800; NS3 helicase DNA unwinding, Cy5 molecular beacon fluorescence; hit rate 0.56% among 290,000;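 active means inhibition above the mean of all tested compounds plus 3 SD, set per campaign, cut at about 35% in these data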;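 further: 0% = DMSO wells and 100% = thioflavine S control wells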
#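 Material: hepatitis C virus NS3 helicase domain fragment enzyme; measured by: Cy5 fluorescence, 0 and 60 min reads; control set: DMSO and thioflavine S; incubation: 60 min unwinding reaction at 25 °C after ATP addition; read-out basis: % inhibition from 60/0 min fluorescence ratio, DMSO 0%, thioflavine S 100%; repeats: singlicate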
# MBD2 inh: MBD2-methylated oligo binding inhibition | Q9UBB5 | inhibition, % at 4.4 µM | AID 686964 | hit rate 0.31% among 370,000 | TR-FRET, MBD2 binding to methylated oligonucleotide; in the data active means inhibition above about 13%
# Target sequence (Q9UBB5 whole entry, looked up): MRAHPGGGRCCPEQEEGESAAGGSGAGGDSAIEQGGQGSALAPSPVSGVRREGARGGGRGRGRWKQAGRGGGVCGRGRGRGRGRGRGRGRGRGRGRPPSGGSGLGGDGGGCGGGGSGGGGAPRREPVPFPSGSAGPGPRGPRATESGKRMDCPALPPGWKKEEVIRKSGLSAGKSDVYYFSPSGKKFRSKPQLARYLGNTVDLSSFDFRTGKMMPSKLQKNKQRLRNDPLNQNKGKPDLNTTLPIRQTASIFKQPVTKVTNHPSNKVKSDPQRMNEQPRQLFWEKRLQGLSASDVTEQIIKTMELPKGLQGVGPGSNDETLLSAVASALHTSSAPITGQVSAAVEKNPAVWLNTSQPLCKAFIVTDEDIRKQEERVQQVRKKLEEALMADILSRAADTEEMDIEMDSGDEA
# SUMO1-SIM PPI: modulators of human SUMO1-mediated protein-protein interactions | hit rate 0.33% among 360,000 | inhibition, % at 20 µM | SUMO1 binding to a labelled peptide, TR-FRET, 1 h | P63165; in the data active means inhibition above about 37%
# Target sequence (P63165 whole entry, looked up): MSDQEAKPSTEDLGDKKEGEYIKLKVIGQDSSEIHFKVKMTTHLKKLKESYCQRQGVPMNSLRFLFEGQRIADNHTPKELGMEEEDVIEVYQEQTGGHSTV
# DNMT1 block: inhibitors of human DNMT1 | P26358 | DNMT1 molecular beacon, Hinp1I cleavage, fluorescence | inhibition (reported as % activation of signal), % at 10 µM | hit rate 0.83% among 360,000; in the data active means inhibition above about 50%
# UHRF1 binding: UHRF1 methyl-DNA binding inhibition; UHRF1 binding to methylated oligo, TR-FRET; Q96T88; inhibition, % at 4.4 µM; hit rate 0.75% among 370,000; in the data active means inhibition above about 21%;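 further: UHRF1 SRA domain binding a hemimethylated CpG hairpin DNA probe; 0% = median of test compound wells and 100% = reference inhibitor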
# DSG3 Ab inh: inhibitors of pemphigus antibody binding to human desmoglein-3. hit rate 0.48% among 310,000. P32926. DSG3-coupled beads, scFv-anti-DSG3-GFP binding, flow cytometry; hits give low values. binding (percent of control), % at 10 µM. AID 588358;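 active means binding more than 3 SD below its plate's average and above zero; inconclusive means below that plate limit but binding exactly zero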;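 further: hits lower antibody fragment binding to DSG3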
# * hit, by the source's call; ? = inconclusive; . = no result given. Most compounds without a hit are left out; they make up all but 2.5% or so of the library.
SMILES,HCV NS3 hel inh,MBD2 inh,SUMO1-SIM PPI,DNMT1 block,UHRF1 binding,DSG3 Ab inh
CCOc1cccc(CNc2ccc(O)cc2)c1OCc1ccc(Cl)cc1Cl,3.6,-6.5,68.2*,-28.2,-3.3,.
CN1CCN(S(=O)(=O)c2cc(C(F)(F)F)ccc2Cl)CC1,-3.1,1.1,-2.1,-0.2,31.2*,109.3
CN1/C(=C\C=N\O)C(C)(C)c2ccccc21,-8.8,-3.8,3.0,-8.8,-5.7,96.3
Nc1ccc2nc(SCC(=O)c3ccccc3)sc2c1,-5.8,-2.7,-1.6,-23.3,-6.8,91.9*
COCCN(CCOC)C(=O)CSc1ccc(S(=O)(=O)N2CCN(C)CC2)cn1,.,2.1,2.0,-0.7,3.2,91.6
O=C(NNc1ccccc1)NC(Cc1ccccc1)C(=O)O (stereo not given),.,-1.3,-3.7,-5.8,6.4,95.5
O=C(C1CCN(S(=O)(=O)c2cnc[nH]2)CC1)N1CCc2ccccc2C1,-4.1,-2.4,1.3,-1.5,29.6*,90.7
CCCCn1c(N)c(N(CCOC)C(=O)c2ccc(C)o2)c(=O)[nH]c1=O,.,2.9,11.4,7.5,22.2*,100.3
CN(C)S(=O)(=O)c1cccc(-n2sc3ccccc3c2=O)c1,25.3,-2.0,3.5,2.5,0.9,28.6*
CC(C(=O)Nc1ccc(C#N)cc1)N(C)CC(=O)Nc1cccc(F)c1 (stereo not given),-1.6,2.8,-0.9,5.1,-0.2,109.1
COc1ccc(CNC(=O)C(C)c2ccc([N+](=O)[O-])cc2)cc1 (stereo not given),-1.7,-3.0,-13.4,-1.3,4.0,104.5
Cc1ccc(S(=O)(=O)N2CCCC(C(=O)NCc3cccnc3)C2)cc1Cl (stereo not given),-1.8,-0.8,-2.9,2.1,-1.5,.
CC1(C(=O)Nc2ccc3c(c2)OCCO3)CCN1C(=O)C/C=C/c1ccccc1 (stereo not given),.,-3.4,-0.8,-3.5,1.2,.
COc1ccc(-n2ncc3c2CC(C)(C)CC3NC(=O)c2ccoc2C)cc1 (stereo not given),-10.0,4.9,-0.1,-4.9,-1.0,.
COc1cc2c(cc1NC(=O)CSc1ccc(C)cc1)oc1ccccc12,-3.2,-0.3,-1.5,-9.9,1.0,101.5
O=c1c2ccccc2nc(SCc2ccc(F)cc2Cl)n1CCCN1CCOCC1,-33.3,-0.8,2.8,0.8,-0.1,100.5
COc1cccc(S(=O)(=O)Nc2cccnc2)c1,1.7,-0.4,-4.0,-0.6,-1.6,98.3
C=C1C2(C(=O)NCc3ccco3)CCC(C2)C1(C)C (stereo not given),19.5,3.5,-1.4,1.4,21.7*,92.0
CCn1cc(C(=O)NCc2ccccc2)c(=O)c2cc(F)c(N3CCN(C(=O)c4ccco4)CC3)cc21,-7.2,-5.2,13.0,-9.2,-0.4,.
CC(C)c1ccc(S(=O)(=O)/N=C2/C=C(Sc3ncn[nH]3)C(=O)c3ccccc32)cc1,19.5,.,91.7*,31.9,.,.
CCCn1c(SCC(=O)Nc2ccc3c(c2)OCO3)n[nH]c1=O,.,5.9,35.2*,-1.5,0.2,92.0
CCc1ccccc1NS(=O)(=O)c1c(C(=O)N2CCCCCC2)c(C)n(C)c1C,7.6,2.2,4.0,0.3,20.7*,.
O=C(Nc1nccs1)c1ccc(Cl)cc1[N+](=O)[O-],2.7,2.4,-12.8,1.9,-1.7,122.7
O=C(Oc1ccc(-c2ccccc2)cc1)c1ccco1,.,3.4,2.5,2.6,-0.6,89.9
N#Cc1sc2nc(-c3ccccc3)cc(-c3ccco3)c2c1N,33.6,-5.3,64.2*,27.2,-5.8,104.5
SMILES,HCV NS3 hel inh,MBD2 inh,SUMO1-SIM PPI,DNMT1 block,UHRF1 binding,DSG3 Ab inh
O=C1c2ccc3c4c(ccc(c24)C(=O)N1c1ccc2ccccc2c1)CC3,7.7,-5.2,-4.2,19.3,-0.5,97.9
Cc1cccc(NCc2ccc(N(C)C)cc2)n1,6.0,-0.6,-1.2,60.4*,0.2,111.5
Cc1ccc(S(=O)(=O)/N=C2\C=C(Nc3ccc(O)cc3)C(=O)c3ccccc32)cc1,.,.,12.1,52.7*,.,94.4
O=C1NCCN(CC2CCN(CCc3ccc(Cl)c(Cl)c3)CC2)C1=O,.,11.4,-1.0,-0.7,24.0*,108.3
Cc1cc(OCC(=O)NNC(=O)c2cnccn2)cc(C)c1Cl,-4.4,8.3,-2.4,2.3,4.5,110.2
COC(=O)c1scc(C)c1N/N=C(\C)c1ccc(F)cc1,0.8,4.0,1.9,-3.9,2.4,-27.8*
COc1ccc(CCN(C(=O)C(F)(F)F)C(C(=O)NC2CCCCC2)c2ccc(C)s2)cc1OC (stereo not given),2.0,-2.5,1.1,1.9,28.6*,98.5
O=C1NC(=O)/C(=C/c2ccccc2OCc2ccccc2)S1,6.5,-5.2,1.4,2.3,-1.8,96.9
O=C(CCC1CCCC1)NCCCNC(=O)CCC1CCCC1,-2.5,-1.5,2.8,2.7,-2.1,.
O=C1COc2ccc(C(=O)COC(=O)CNS(=O)(=O)c3cccc(F)c3)cc2N1,.,17.6*,-3.0,-9.7,20.2,?
CCCCC1CC(CSC(=N)N)OC1=O (stereo not given),1.7,-5.4,-2.0,-0.9,0.3,102.4
CN(/N=C\c1ccc(O)c(O)c1)c1nc(-c2ccccc2)cc(-c2ccccc2)n1,7.5,-3.3,-4.0,-35.2,0.1,54.1*
NC(=O)C[n+]1cccc(CNC(=O)c2ccc(OC(F)F)cc2)c1,0.2,4.5,-5.3,1.1,77.3*,96.6
CCCc1nnc(NC(=O)c2ccc([N+](=O)[O-])cc2)s1,-1.1,3.6,-15.8,-2.1,-0.6,101.6
CN(C)c1cccc(CNC(=O)c2ccc3nc([C@H]4C[C@H](O)[C@@H](CO)O4)[nH]c3c2)c1,.,4.4,1.1,-4.0,3.1,.
Cc1cc(N)ccc1N1CCCC1,-11.5,.,2.4,83.4*,.,72.2
COc1ccc(-c2csc(/C(C#N)=C\c3ccc(O)c([N+](=O)[O-])c3)n2)cc1OC,20.7,-4.0,38.5*,-9.1,-1.1,80.8
O=C(Cn1c(=O)oc2cc(S(=O)(=O)N3CCCCC3)ccc21)N1CCCCC1,6.8,-3.8,2.8,1.7,51.6*,108.4
COc1cc(/C=C2/C(=N)N3OC(C)=CC3=NC2=O)ccc1OC(=O)c1ccco1,9.0,7.3,-10.0,-1.6,3.2,60.8*
Cc1cc(NC(=O)CCCC(=O)NCc2cccs2)no1,1.7,12.2,0.7,0.1,24.6*,.
COC(=O)c1ccccc1NC1=C/C(=N\S(=O)(=O)c2ccc(C(=O)O)cc2)c2ccccc2C1=O,-17.8,.,102.8*,80.8*,.,99.4
Cc1ccc(F)cc1C(=O)N1CCOCC1c1cc(C(=O)Nc2ccccc2)no1 (stereo not given),.,-0.6,3.9,3.5,32.8*,.
